Test results published in ChEMBL document CHEMBL3352177, “C-glycoside mimetics inhibit glioma stem cell proliferation, migration, and invasion” (J Med Chem, 2014).

Columns and labels:
[1] = Antimigratory activity against human Gli4 cells on matrix containing vitronectin after 24 hrs by 2-D migration assay; assay type: functional, cell-based
Summary of the method: (§1)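 Boyden chamber 2D migration toward serum over 24 h on fibronectin, vitronectin or laminin matrix. Cells in DMEM with 0.1% BSA in the upper compartment with or without compound; 10% FCS medium below. Gli4/Gli7 taken from neurosphere cultures. Migrated cells methanol-fixed, crystal violet stained, counted at ×200. Ki from Hill equation fit; ≥3 independent experiments, each point in quadruplicate.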

A-431 = assay: Antiproliferative activity against human A431 cells after 48 to 72 hrs by MTT assay; assay type: functional, cell-based
Summary of the method: (§2)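 MTT assay read 48 and 72 h after compound addition. Cell lines grown in DMEM with 10% heat-inactivated FCS, 2 mM L-glutamine, 1 mM sodium pyruvate; GBM stem cells grown as nonadherent neurospheres. IC50 by Hill equation fit; ≥3 independent experiments, each point repeated six times.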

[2] = Antiproliferative activity against human Caco2 cells after 48 to 72 hrs by MTT assay; assay type: functional, cell-based; conditions: Caco-2; summary of the method: as §2
MDA-MB-231 = assay: Antiproliferative activity against human MDA-MB-231 cells after 48 to 72 hrs by MTT assay; assay type: functional, cell-based; summary of the method: as §2
MDA-MB-435 = assay: Antiproliferative activity against human MDA-MB-435 cells after 48 to 72 hrs by MTT assay; assay type: functional, cell-based; summary of the method: as §2
[3] = Antiproliferative activity against human HuH7 cells after 48 to 72 hrs by MTT assay; assay type: functional, cell-based; conditions: Huh-7; summary of the method: as §2
[4] = Antiproliferative activity against mouse B16F10 cells after 48 to 72 hrs by MTT assay; assay type: functional, cell-based; conditions: B16-F10; summary of the method: as §2
DU-145 = assay: Antiproliferative activity against human DU145 cells after 48 to 72 hrs by MTT assay; assay type: functional, cell-based; summary of the method: as §2
C6 [5] = assay: Antiproliferative activity against rat C6 cells after 48 to 72 hrs by MTT assay; assay type: functional, cell-based; summary of the method: as §2
SNB-75 [6] = assay: Antiproliferative activity against human SNB75 cells after 48 to 72 hrs by MTT assay; assay type: functional, cell-based; summary of the method: as §2
[7] = Antiproliferative activity against human Gli7 cells after 48 to 72 hrs by MTT assay; assay type: functional, cell-based; summary of the method: as §2
[8] = Antimigratory activity against human Gli4 cells on matrix containing fibronectin after 24 hrs by 2-D migration assay; assay type: functional, cell-based; summary of the method: as §1
[9] = Antimigratory activity against human Gli7 cells on matrix containing fibronectin after 24 hrs by 2-D migration assay; assay type: functional, cell-based; summary of the method: as §1
SNB-75 [10] = assay: Antimigratory activity against human SNB75 cells on matrix containing fibronectin after 24 hrs by 2-D migration assay; assay type: functional, cell-based; summary of the method: as §1
C6 [11] = assay: Antimigratory activity against rat C6 cells on matrix containing fibronectin after 24 hrs by 2-D migration assay; assay type: functional, cell-based; summary of the method: as §1
[12] = Antimigratory activity against human Gli7 cells on matrix containing vitronectin after 24 hrs by 2-D migration assay; assay type: functional, cell-based; summary of the method: as §1
SNB-75 [13] = assay: Antimigratory activity against human SNB75 cells on matrix containing vitronectin after 24 hrs by 2-D migration assay; assay type: functional, cell-based; summary of the method: as §1
C6 [14] = assay: Antimigratory activity against rat C6 cells on matrix containing vitronectin after 24 hrs by 2-D migration assay; assay type: functional, cell-based; summary of the method: as §1
[15] = Antimigratory activity against human Gli4 cells on matrix containing laminin after 24 hrs by 2-D migration assay; assay type: functional, cell-based; summary of the method: as §1
[16] = Antimigratory activity against human Gli7 cells on matrix containing laminin after 24 hrs by 2-D migration assay; assay type: functional, cell-based; summary of the method: as §1
SNB-75 [17] = assay: Antimigratory activity against human SNB75 cells on matrix containing laminin after 24 hrs by 2-D migration assay; assay type: functional, cell-based; summary of the method: as §1
C6 [18] = assay: Antimigratory activity against rat C6 cells on matrix containing laminin after 24 hrs by 2-D migration assay; assay type: functional, cell-based; summary of the method: as §1
[19] = Antiproliferative activity against human Gli4F11 cells after 48 to 72 hrs by MTT assay
[20] = Antiinvasive activity against human Gli4 cells after 48 hrs by matrigel assay; assay type: functional, cell-based
[21] = Antiinvasive activity against human Gli7 cells after 48 hrs by matrigel assay; assay type: functional, cell-based
[22] = Cytotoxicity against mouse astrocytes at 100 uM by MTT assay; assay type: cell-based; conditions: astrocyte
Summary of the method: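 Primary astrocytes from day-2 newborn mouse cortex, kept 21 days (nonproliferative, GFAP-positive), exposed to compound up to 100 μM; viability by MTT assay.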

[23] = Cytotoxicity against rat cortical neurons at 100 uM using propidium iodide by flow cytometry; conditions: cortical neurone
[24] = Cytotoxicity against rat cortical neurons at 100 uM by MAP2 immunofluorescence assay; conditions: cortical neurone
Summary of the method: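 Rat E17 embryonic cortical neurons cultured 17 days, treated 48 h; then 5 μg/mL Hoechst 33342 and 10 μM propidium iodide for 30 min at 37 °C, PBS wash, 4% paraformaldehyde fixation. Fluorescence read on plate reader and by camera imaging; MAP2 immunofluorescence imaged; Triton X-100 (2%) control; mean % PI uptake from three wells per condition.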

SMILES | Ki [1] | IC50 (A-431) | IC50 [2] | IC50 (MDA-MB-231) | IC50 (MDA-MB-435) | IC50 [3] | IC50 [4] | IC50 (DU-145) | IC50 (C6 [5]) | IC50 (SNB-75 [6]) | IC50 [7] | Ki [8] | Ki [9] | Ki (SNB-75 [10]) | Ki (C6 [11]) | Ki [12] | Ki (SNB-75 [13]) | Ki (C6 [14]) | Ki [15] | Ki [16] | also measured
CC[P@@]1(=O)O[C@H]([C@H]2COC(C)(C)O2)[C@@H]2OC(C)(C)O[C@@H]2[C@@H]1O | 194 nM | > 100000 nM | > 100000 nM | > 100000 nM | > 100000 nM | > 100000 nM | > 100000 nM | > 100000 nM | 8660 nM | 4920 nM | 2500 nM | 100 nM | 64 nM | 19 nM | 27 nM | 438 nM | 66 nM | 47 nM | 239 nM | 1050 nM | Ki (SNB-75 [17]): 27 nM; Ki (C6 [18]): 25 nM; IC50 [19]: 3800 nM
CC1(C)O[C@@H]2[C@H](O1)[C@@H](Nc1cccc3ccccc13)[P@](=O)(c1ccccc1)O[C@@H]2[C@H]1COC(C)(C)O1 | 36 nM | 1340 nM | > 100000 nM | 9810 nM | 4690 nM | 6870 nM | > 100000 nM | > 100000 nM | 5740 nM | 3410 nM | 2330 nM | 31 nM | 16 nM | 124 nM | 126 nM | 42 nM | 100 nM | 300 nM | 22 nM | 100 nM | Ki (SNB-75 [17]): 60 nM; Ki (C6 [18]): 77 nM; Ki [20]: 290 nM; Ki [21]: 46 nM; Activity [22]: Toxic; Activity [23]: Toxic; Activity [24]: Toxic
